Assay outcomes deposited in PubChem by several laboratories.
HIF activator – HIF pathway transcriptional activators, primary screen, cell-based, U2OS HRE-luciferase, luminescence; U2OS HRE-luciferase reporter; normalized: DMSO 0%, desferrioxamine 100%; activation, % at 7.5 µM (by protocol); hit rate 0.32% among 300,000; AID 1910, 2009;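 active = mean activation of at least 10% of the iron chelator positive control signal, with at least half of replicates also reaching 10%; inconclusive = mean and replicate majority disagree about reaching 10%; inactive = mean and most replicates under 10%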
T cell HTS – modulators of CD8 T cell-vesicle binding, primary screen, mouse 2C CD8+ T cells, flow cytometry | response (vesicle binding), % at 7 µM | hit rate 0.068% among 330,000 | AID 2052, 2009 | 2C CD8+ T cell-vesicle binding; active compounds read low;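 active = response, share of CD8 T cells binding vesicles, and their 90th percentile fluorescence all below set limits, cut at about 80% in these data, passing the limit was not always enough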;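 also: values below 100% mean blocked vesicle binding to the CD8+ T cells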
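Read-out – percent CD8+ FL2 mean versus row control · System – murine 2C transgenic CD8+ T lymphocytes · Times – 1.5 h cell–vesicle binding at 37 °C, then 20 min icy labelling · Control set – naked vesicles low, QL9 vesicles with vehicle high · Detection – cytometric PE anti-B7-1 and Alexa647 anti-CD8 signals after 1% paraformaldehyde fixation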
Mot1-301 SUMO – yeast Mot1-301 growth rescue at high temperature, primary screen, SUMOylation pathway inhibitor project, S. cerevisiae, ATP luminescence, 38.5C. S. cerevisiae Mot1-301 growth rescue; percent above DMSO median, 100 means doubled. growth rescue, % at 18.8 µM. hit rate 1% among 320,000. AID 2716, 2010;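 active = every valid replicate shows activation above 250% relative to neutral control wells; inactive = the rest, any valid replicate at or below 250%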;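 also: OY570 slx delta 5 strain wells were the positive control but not used for scaling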
GASC-1 inh – inhibitors of GASC-1 histone demethylase, primary screen, biochemical, fluorescence, DELFIA europium | hit rate 0.069% among 330,000 | AID 2099, 2009 | GST-JMJD2C(1-420) H3K9me3 demethylation | inhibition, % at 2.35 µM;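 active = more than half of a compound's replicate wells show inhibition beyond 50%, single wells judged on their own value; inconclusive = some, but no more than half, of replicates pass 50% inhibition; inactive = no replicate passes 50% inhibition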;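 also: signal counts dimethyl H3K9 product captured on neutravidin plate; 0% = median of DMSO wells and 100% = 0.3 times that DMSO median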
Target sequence (Q9H3R0 1-420 limits assumed): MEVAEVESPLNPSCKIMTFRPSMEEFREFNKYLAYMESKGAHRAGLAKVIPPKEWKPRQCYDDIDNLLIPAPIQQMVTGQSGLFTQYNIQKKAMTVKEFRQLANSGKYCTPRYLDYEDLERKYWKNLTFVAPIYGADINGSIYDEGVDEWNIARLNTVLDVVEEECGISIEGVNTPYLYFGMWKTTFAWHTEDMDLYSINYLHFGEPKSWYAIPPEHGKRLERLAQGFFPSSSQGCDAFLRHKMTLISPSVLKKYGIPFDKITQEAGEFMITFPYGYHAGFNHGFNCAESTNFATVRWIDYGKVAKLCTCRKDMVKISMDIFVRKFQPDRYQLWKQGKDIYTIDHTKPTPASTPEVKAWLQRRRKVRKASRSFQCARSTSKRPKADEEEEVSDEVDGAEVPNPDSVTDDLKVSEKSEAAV
Yeast Mot1 SUMO – growth restoration of Mot1-301 yeast on galactose, dose response, SUMO pathway inhibitor project, whole organism, S. cerevisiae, ATP luminescence, cherry-picked samples; shares compounds with Mot1-301 SUMO; 2,300 tested, under 10 active; AID 493004, 2010; S. cerevisiae Mot1-301 galactose growth, 24 h; -100 = growth of slx-deleted rescue strain; growth activity, percent, % at 42 µM;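 active = Signal drops as the depositor expects, and the fitted half-maximal dose is no more than ten times the top valid tested dose; inconclusive = Poor fit, or a flat curve whose signal drops by 30% to 70%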;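 also: more negative values mean stronger growth rescue toward the control strain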
Active calls of the source: *; i = inactive; ? = inconclusive; · = not tested or not shown; + = active, no number; [ ] = remark or other dose. Compounds with a hit are over-represented: about 1.4% of the library has one in this group of screens.

SMILES	HIF activator	T cell HTS	Mot1-301 SUMO	GASC-1 inh	Yeast Mot1 SUMO
CC(C)CC(c1nnnn1C1CCCCC1)N1CCN(C(=O)c2ccco2)CC1 (centres undefined)	-1	226	706*	4	0
NC(=O)NC(=O)COC(=O)/C=C/c1cccs1	0	135	405*	5	0
CCCCn1c(N)c(N(CC(C)C)C(=O)c2cc(-c3ccc(F)cc3)nc3ccccc23)c(=O)[nH]c1=O	0	627	491*	2	0
COc1ccc(CNCc2ccc3ccccc3c2)c(OC)c1	-1	209	-22	6	·
C=CCN(C(=O)CNC(=O)c1ccco1)C(C(=O)NC1CCCCC1)c1ccccc1 (centres undefined)	-1	364	737*	12	0
COc1cc(/C=N\NC(=O)CNC(=O)C2COc3ccccc3O2)ccc1O (centres undefined)	-1	244	3	3	·
CC(C)Cc1cc(CN2CCC(CO)(Cc3ccccc3)CC2)[nH]n1	2	107	455*	6	-1
NN1C(=O)NC(c2ccccc2)(c2ccccc2)C1=O	-48	331	543*	11	0
O=C(CSc1nnc(-c2ccccc2Cl)o1)Oc1ccc(Br)cc1	0	270	501*	-6	0
CCN(CC)c1ccc(/C=N/Nc2ccc(C)cc2)c(O)c1	·	304	28	5	·
Cc1cc(C)cc(OCC(=O)O/N=C(\N)c2cccnc2)c1	1	·	·	-16	·
O=C(CC(c1ccccc1)c1ccccc1)NCCOCc1ccccc1	-26	169	403*	-15	0
COc1cccc(-n2c(Cc3cc(=O)[nH]c(=O)[nH]3)nnc2SCc2cccnc2)c1	·	271	511*	-6	0
CCNC(=S)N1CCC(n2cnc3ccccc32)CC1	-1	442	-7	-2	·
O=C(Nc1ccc(Cl)c(Cl)c1)c1ccncc1	2	117	49	12	·
COc1ccccc1CCc1nnc(CCC(=O)NC(C)Cc2cccs2)o1 (centres undefined)	0	169	-12	5	·
CCCC1(C(=O)OCC)NC(c2ccc(O)cc2)C2C(=O)N(c3ccc4c(c3)OCCO4)C(=O)C21 (centres undefined)	0	402	1	3	·
CCCc1nc2nc(C)c(NS(=O)(=O)c3ccc(Cl)cc3)c(=O)n2[nH]1	0	167	16	-13	·
CCOC(=O)N/N=C/c1ccc(N(CC)CC)cc1O	4	595	-27	0	·
COc1ccc(CN2C(=O)CNC2=S)cc1	1	334	81	5	·
NC1=NC(=Nc2ccc(S(N)(=O)=O)cc2)c2ccccc21	0	188	419*	-4	0[21 µM]
O=C(CCC(=O)N1CCN(c2cccc(Cl)c2)CC1)c1cccs1	-1	172	16	2	·
CCN(C(=S)NCCOC)c1cccc2ccccc12	-1	237	418*	-10	1
CS(=O)(=O)N1CCCC(C(=O)Nc2ccc(F)cc2F)C1 (centres undefined)	0	208	+	1	1
N#Cc1ccc(Oc2ccc(S(=O)(=O)N3CCCCC3)cn2)cc1	-4	499	764*	-1	0
SMILES	HIF activator	T cell HTS	Mot1-301 SUMO	GASC-1 inh	Yeast Mot1 SUMO
COc1cc(SC)ccc1C(=O)Nc1cc(C)c(OCC(=O)N2CCOCC2)c(C)c1	1	407	562*	9	0
O=C(O)/C=C/C(=O)NNC(=O)c1ccccc1Br	0	386	-14	2	·
CN(C)S(=O)(=O)c1cc(NC(=O)CSc2nn(-c3ccc(Cl)cc3)c(=S)s2)ccc1Cl	0	311	555*	-5	1
C[C@@H](CSc1ccccc1)CN1CC[C@H](O)CCC1=O	0	471	-3	5	·
Cc1ccc(CNC(=O)C2CCC(=O)N2C(C)C)cc1 (centres undefined)	-6	242	-8	-9	·
O=C(N/N=C/c1ccccc1)c1n[nH]c2c1CCCC2	2	434	25	4	·
CC(=O)Nc1ccc(NC(=O)C(C)OC(=O)CNS(=O)(=O)c2ccc(Br)cc2Cl)cc1 (centres undefined)	0	426	14	-1	·
Nc1nc(-c2ccc(Oc3ccccc3)cc2)c(CC(=O)O)s1	-1	189	-10	0	·
Cc1cc(C)n(-c2nc3ccccc3nc2N2CCN(C(=O)c3ccccc3)CC2)n1	1	308	497*	3	-1
CCCCCOc1ccc(Br)cc1CSC(=N)N	0	·	·	-8	·
Cc1ccc(NC(=O)NNC(=O)Cn2nc(-c3ccccc3)c(-c3ccccc3)c(C#N)c2=O)cc1	2	850	364*	-9	0
CC1(C)Cc2c(cnn2-c2cccc(F)c2)C(NC(=O)C2CCOCC2)C1 (centres undefined)	0	511	3	2	·
CCc1nnc(NC(=O)CSc2nc3c(cc2C#N)CCCC3)s1	-14	200	736*	-1	1
O=S(=O)(NCCC1=CCCCC1)c1cccc2nsnc12	0	·	·	12	·
O=C1NC2(CCCCO2)CO1 (centres undefined)	-3	552	661*	-1	0
Cc1cc[n+](-c2ccccc2)c2ccccc12	0	148	-4	6	·
Cc1cc(C)n(-c2ccc(C(=O)N3CCN(c4ccccn4)CC3)cc2)n1	·	373	9	3	·
OCC1OC(Oc2cccc3ccccc23)C(O)C(O)C1O (centres undefined)	-1	270	-2	-5	·
COC(=O)c1cc(N=Nc2c(C)[nH]c3ccccc23)cc(C(=O)OC)c1	0	97	945*	6	0
O=C(CC1SC(=Nc2ccc(O)cc2)NC1=O)Nc1ccccc1 (centres undefined)	2	326	-5	-8	·
CCOC(=O)c1c(C)[nH]c2c1cc(O)c1ccccc12	0	·	769*	-12	-1
C=CCNC(=O)c1onc(CSc2cccc(C)c2)c1C(=O)O	0	392	775*	-7	1
O/N=C\c1ccc2noc(-c3ccc(Cl)cc3)c2c1	1	255	-21	-2	·
Cc1ccc2c(c1)C(=O)N1[C@H]3c4ccccc4OC[C@@H]3[C@H](c3ccccc3)[C@]1(C)C(=O)N2	·	176	+	-69	0
CCOc1cc(C(=O)N(C)CC(=O)Nc2cccc(F)c2)ccc1OCC(=O)N1CCCCC1	0	i	-12	0	·
Cc1ccc([N+](=O)[O-])cc1NC(=O)C(Sc1ccccc1)c1ccccc1 (centres undefined)	0	279	-12	-7	·
